B1: tRNA (parent)
chain: CUCUCGGUAGCCAAGUUGGUUUAAGGCGCAAGACUUUAAUUUAUCACUACGAAAUCUUGAGAUCGGGCGUUCGACUCGCCCCCGGGAGAUUUUUUCCUCGAGCAA

Fewer inactive variants are shown than the library holds.

This data set covers variants of B1. Briefly: nonsense suppression (GFP-seq) (ratio to wild type); higher = more function; SUP4oc tRNA, yeast GFP reporter sort-seq. In short, it runs like this:
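Raffinose/galactose medium with 80 mg/L adenine was used to grow yeast carrying genome-integrated tRNA variants (~3% random-mutation library), RFP, and a galactose-driven GFP ochre reporter. Cells went into GFP/RFP bins, which were Illumina-sequenced, and variants with ≥100 reads and ≥30 cells were scored. Nonsense suppression (GFPSEQ) is the per-bin median GFP/RFP weighted by estimated cell share and expressed relative to the unmutated parent tRNA.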
As for CUCUCGGUAGCCAAGUUGGUUGAAGGCUCAAGACUUUAAUUUAUCACUACGAAAUCUUGAGUUCGGGCGUUCUACUCGCCCCCGGGAGAUUUUUUCCUCGAGCAA, the nonsense suppression is at most 0.026.
For CUCUCGGUAGCCAAGUUGGUUUGAGGCGCAAGACUUUAAUUUAUCACUACGAAAUCUUGAGAUCGGACGUUCGACUCGCACCCGGGAGAUUUUUUCCUCGAGCAA the value was at most 0.026; for CUCUCGGUAGCCAAGUUGGUUUGAGGCGCAAGACUUUAAUUUAUCACUACGAAAUCUUGAGAUCGGGCGUUCCACUCGCCCCCGGGAGAUUUUUUCCUCGAGCAA, at most 0.026; for CUCUCGGUAGCCAAGUUGGUUUGAGGCGCAAGACUUUAAUUUAUCACUACGAAAUCUUGAGAUCGGGCGUUCAACUCGCCCCCGGGAGAUUUUUUCCUCGAGCAA, 0.0291.
For CUCUCGGUAGCCAAGUUGGUUUGAGGCGCAAGCCUUUAAUUUAUCACUACGAAAUCUUGAGAUCGAGCGUUCGACUCGCCCCCGGGAGAUUUUUUCCUCGAGCAA the value was at most 0.026; for CUCUCGGUAGCCAAGUUGGUUGAAGGCGCAAGAAUUUAAUUUAUCACUACGAAAUCUUGAGAUCGGGCGUUCGACUCGCCCCCGAGAGAUUUUUUCCUCGAGCAA, at most 0.026.
On to CUCUCGGUAGCCAAGUUGGUUGAAGGCGCAAGACUUUAAUUUAUCACUACGAAAUCUUGAGAUCGGGCGUUCGACUCUCCCCCGAGAGAUUUUUUCCUCGAGCAA, for which the nonsense suppression is 0.788.
As for CUCUCGGUAGCCAAGUUGGUUUGCGGCGCAAGACUUUAAUUUAUCACUACGAAAUCUUGAGAUCGGGCGUUCGACUCGCCCCCGGGAGAUUUUUUCCUCGAGCAA, the figure is 0.156; as for CUCUCGGUAGCCAAGUUGGUUGAAGGCGCAAGACUUUAAUUUAUCACUACGAAAUCUUGAGAACGGGCGUUCGACUCGCCCCCGGGAGAUUUUUUCCUCGAGCAA, 0.939.
As for CUCUCGGUAGCCAAGUUGGUUGAAGGCGCAAGACUUUAAUUUAUCACUACGAAAUCUUGAGACCGGGCGUUCGACUCGCCCCCGGGAGAUUUUUUCCUCGAGCAA, the figure is 0.868; as for CUCUCGGUAGCCAAGUUGGUUUGAGGCGCAAGACUUUAAUUUAUCACUACGAAUUCUUGAGAUCGGGCGUUCGACUCGCCCCCGGGAGAUUUUUUCCUCGAGCAA, 0.0263.
As to CUCUCGGUAGCCAAGUUGGUUUGAGGCGCAAGAAUUUAAUUUAUCACUACGAAAUCUUGAGAUCGGGCGUUCGACUCGCCCCCGGGAGAUUUUUUCCUCGAGCAA, the nonsense suppression is at most 0.026.
As for CUCUCGGUAGCCAAGUUGGUUUCAGGCGCAAGACUUUAAUUUAUCACUACGAAAUCUUGAGAUCGGGCGUUCGACGCGCCCCCGGGAGAUUUUUUCCUCGAGCAA, the figure is at most 0.026.
As for CUCUCGGUAGCCAAGUUGGUUUCAGGCGCAAGACGUUAAUUUAUCACUACGAAAUCUUGAGAUCGGGCGUUCGACUCGCCCCCGGGAGAUUUUUUCCUCGAGCAA, the figure is at most 0.026; as for CUCUCGGUAGCCAAGUUGGUUUGAGGCGCAAGACUUUAAUUUAUCACUACGAAAUCUUGCGAUCGGGCGUUCGACUCGCCCCCGGGAGAUUUUUUCCUCGAGCAA, 0.241.
For CUCUCGGUAGCCAAGUUGGUUUGAGGCGCAAGACUUUAAUUUAUCACUACGAAAUCUUGGGAUCGGGCGUUCGACUCGCCCCCGGGAGAUUUUUUCCUCGAGCAA the value was 0.0474.
For CUCUCGGUAGCCAAGUUGGUUUCAGGCGCAAGAUUUUAAUUUAUCACUACGAAAUCUUGAGAUCGGGCGUUCGACUCUCCCCCGGGAGAUUUUUUCCUCGAGCAA, the nonsense suppression was at most 0.026.
As for CUCUCGGUAGCCAAGUUGGUUGAAGGCGCAAGACUUUAAUUUAUCACUACGAAAUCUUGAGAUCGGGCGUUCAACUCGCCCCCGGGAGAUUUUUUCCUCGAGCAA, the figure is 0.854.
As for CUCUCGGUAGCCAAGUUGGUUUGAGGCGCAAGACUUUAAUUUAUCACUACGAAAUAUUGAGAUGGGGCGUUCGCCUCGCCCCCGGGAGAUUUUUUCCUCGAGCAA, the figure is at most 0.026; as for CUCUCGGUAGCCAAGUUGGUUUGAGGCGCAAGACUUUAAUUUAUCACUACGAAAUAUUGAGAGCGGGCGUUCGACUCGCCCCCGGGAGAUUUUUUCCUCGAGCAA, at most 0.026; as for CUCUCGGUAGCCAAGUUGGUUUGAGGCGCAAGACUUUAAUUUAUCACUACGAAAUCUUCAGAUCGGGCGUUCGACUCGCCCCCGGGAGAUUUUUUCCUCGAGCAA, at most 0.026.
As for CUCUCGGUAGCCAAGUUGGUUUGCGGCGCAAGAUUUUAAUUUAUCACUACGAAAUCUUGAGAUCGGGCGUUAGACUCGCCCCCGGGAGUUUUUUUCCUCGAGCAA, the figure is at most 0.026; as for CUCUCGGUAGCCAAGUUGGUUUGAGGCGCAAGACUUUAAUUUAUCACUACGAAAUCUUGAGAUCGGUCGUUCGACUCGCCCCCGGGAGAUUUUUUCCUCGAGCAA, at most 0.026; as for CUCUCGGUAGCCAAGUUGGUUUCAGGCGCGAGACUUUAAUUUAUCACUACGAAAUCUUGAGAUCGGGCGUUCGACUCGCCACCGGGGGAUUUUUUCCUCGAGCAA, at most 0.026.
For the variant CUCUCGGUAGCCAAGUUGGUUUGAGGCGCUAGACUUUAAUUUAUCACUACGAAAUCUUGAGAUCGGGCGUUCGACUCGCCCCCGGGAGAUUUUUUCCUCGAGCAA, the nonsense suppression worked out at 0.0397.
As for CUCUCGGUAGCCAAGUUGGUUUCAGGCGCAAGACUUUAAUUUAUCACUACGAAAUCCUGAGAUCGGGCGUUCGACUCGCCCCCGGGAGAUUUUUUCCUCGAGCAA, the figure is at most 0.026; as for CUCUCGGUAGCCAAGUUGGUUUGAGGCGCAAGACUUUAAUUUAUCACUACGAAAUCUUGACAUCGGGCGUUCGACUCGCCCCCGGGAGAUUUUUUCCUCGAGCAA, 0.113.
As for CUCUCGGUAGCCAAGUUGGUUUGAGGCGCAAGACUUUAAUUUAUCACUACGAAAUCUUGAGAUCGGGCCUUCGACUCGCCCCCGGGAGAUUUUUUCCUCGAGCAA, the figure is at most 0.026.
For CUCUCGGUAGCCAAGUUGGUUGAAGGCGCAAGACUUUAAUUUAUCACUACGAAAUCUUGAGAUCGGGCGUUCGACUCGCCCCCGUGAGAUUUUUUCCUCGAGCAA the value was 0.796; for CUCUCGGUAGCCAAGUUGGUUUGAGGCGCAAGACUUUAAUUUAUCACUACGAAAUCUUGAGAUCGGGUGUUCGACUCGCCCCCGGGAGAUUUUUUCCUCGAGCAA, 0.182; for CUCUCGGUAGCCAAGUUGGUUGAAGGCGCAAGACUUUAAUUUAUCACUACGAAACCAUGAGAUCAGGCGUUCGACUCGCCCCCGGGAGAUUUUUUCCUCGAGCAA, at most 0.026.
As for CUCUCGGUAGCCAAGUUGGUUUGAGGCGUAAGACUUUAAUUUAUCACUACGAAAUCUUGAGAUCGGGCGUUCGACUCGCCCCCGGGAGAUUUUUUCCUCGAGCAA, the nonsense suppression amounted to 0.142.
As for CUCUCGGUAGCCAAGUUGGUUUCAGGCGCAAGACUUUAAUUUAUCACUACGAAAUCUUGAGAUCGGGCGUUCGACUCGCCCGCGGGAGAUUUUUUCCUCGAGCAA, the figure is at most 0.026.
As for CUCUCGGUAGCCAAGUUGGUUUGAGGCGCAAGACUUUAAUUUAUCACUACGAAAUCUUCAGAUGGGGCGUUCGACUUACCCCCGGGAGAUUUUUUCCUCGAGCAA, the figure is at most 0.026; as for CUCUCGGUAGCCAAGUUGGUUGAAGGCGCAAGACUUUAAUUUAUCACUACGAAAUCUUGAGAUCGGGCGUUCGACUCGCCCUCGGGAGAUUUUUUCCUCGAGCAA, 0.913.
As for CUCUCGGUAGCCAAGUUGGUUUCAGGCGCUAGAGUUUAAUUUAUCACUACGAAAUCUUGAGAUCGGGCGCUGGACUCGCCCCCGGGAGAUUUUUUCCUCGAGCAA, the figure is at most 0.026; as for CUCUCGGUAGCCAAGUUGGUUUGAGGCGCAGGACUUUAAUUUAUCACUACGAAAUCUUGAGAUCGGGCGUUCGACUCGCCCCCGGGAGAUUUUUUCCUCGAGCAA, 0.0446.
For the variant CUCUCGGUAGCCAAGUUGGUUUGAGGCGCAAGACUUUAAUUUAUCACUACGAAAUGUUGAGAUCAGGCGUGCGACUCGCCCCCGGGAGAUUUUUUCCUCGAGCAA, the nonsense suppression is at most 0.026.
For CUCUCGGUAGCCAAGUUGGUUUCAGGCGCAAGACUUUAAUUUAUCACUACGAAAUCUGGAGAUGGGGCGUUCGACUCGCCCCCGGGAGAUUUUUUCCUCGAGCAA the value was at most 0.026; for CUCUCGGUAGCCAAGUUGGUUUCAGGCGCAAGACUUUAAUUUAUCACUACGAAAUCUUGAGAUCGGGCGUUCGACGCGCCCCCGGGAAAUUUUUUCCUCGAGCAA, at most 0.026; for CUCUCGGUAGCCAAGUUGGUUGAAGGCGCAAGACUUUAAUUUAUCACUACGAAAUCUUGAGAUCGGGCGUUCGAAUCGCCCCCGGGAGAUUUUUUCCUCGAGCAA, 0.927.
As for CUCUCGGUAGCCAAGUUGGUUGAAGGCGCAAGACUUUAAUUUAUCACUACGAAAUCUUGAGAUCGGGCGUUCGAUUCGCCCCCGGGAGAUUUUUUCCUCGAGCAA, the figure is 0.981; as for CUCUCGGUAGCCAAGUUGGUUUCAAGCGCAAGACUUUAAUUUAUCACUACGAAAUCUUGAGAUCGGGCGUUCGACUCGCCCCCGGGAGAUUUUUUCCUCGAGCAA, at most 0.026; as for CUCUCGGUAGCCAAGUUGGUUGAAGGCGCAAGACUUUAAUUUAUCACUACGAAAUCUUGAGAUCGGGGGUUCGACUCGCCCCCGGGAGAUUUUUUCCUCGAGCAA, at most 0.026.
For CUCUCGGUAGCCAAGUUGGUUGAAGGCGCAAGACUUUAAUUUAUCACUACGAAACCUUGAGAUCCGGCGUUCGACUCGCUCCCGGGAGAUUUUUUCCUCGAGCAA, the nonsense suppression was at most 0.026.
On to CUCUCGGUAGCCAAGUUGGUUGAAGGCGCAAGACUUUAAUUUAUCACUACGAAAUCUUGAGAUCGGGCGUUCGACUCCCCCCCGGGAGAUUUUUUCCUCGAGCAA, for which the nonsense suppression came out at 0.0318.
As for CUCUCGGUAGCCAAGUUGGUUGAAGGCGCAAGACUUUAAUUUAUCACUACGAAAUCUUGAGAUCGGGCGUUCGACUCACCCCCGGGAGAUUUUUUCCUCGAGCAA, the nonsense suppression was determined as 0.173.
On to CUCUCGGUAGCCAAGUUGGUUGAAGGCGCAAGACUUUAAUUUAUCACUACGAAAUCUUGAGAUCGGGCGUUCGACUCUCCCCCGGGAGAUUUUUUCCUCGAGCAA, for which the nonsense suppression stood at 0.112.
As for CUCUCGGUAGCCAAGUUGGUUUCCGGCGCACGACUUUAAUUUAUCACUACGAAAUCUUGAGAUCGGGCGUUCGACUCGCCCCCGGGAGAUUUUUUCCUCGAGCAA, the figure is at most 0.026.
Take CUCUCGGUAGCCAAGUUGGUUUCAGGCGCAAGACUUUAAUUUAUCACUACGAAAUCUUGAGAUCGGGCGUUCGACUCGCCCCCGGGAAAUUUUUUCCUCGAGCAA: the nonsense suppression is at most 0.026.
As for CUCUCGGUAGCCAAGUUGGUUGAAUGCGCAAGACUUUAAUUUAUCACUACGAAAUCUUGAGAUCGUGCGUUCGACUCGCCCCCGGGAGAUUUUUUCCUCGAGCAA, the nonsense suppression was at most 0.026.
As for CUCUCGGUAGCCAAGUUGGUUUCAGGCGCAAGACUUUAAUUUAUCACUACGAAAUCUUCAAAUCGGGCGUUCGACUCGCCCCCGGGAGAUUUUUUCCUCGAGCAA, the figure is at most 0.026; as for CUCUCGGUAGCCAAGUUGGUUUCAGGCGCAAGACUUUAAUUUAUCACUACGAAAUCUUCACAUCGGGCGUUCGACUCGCCCCCGGGAGAUUUUUUCCUCGAGCAA, at most 0.026; as for CUCUCGGUAGCCAAGUUGGUUGAAUGCGCAAGACUUUAAUUUAUCACUACGAAAUCUUGAGAUCGAGCGUUCGACUCGCCCCCGGGAGGUUUUUUCCUCGAGCAA, at most 0.026.

(Values after the RNAGym collection of RNA variant scans (doi:10.1101/gad.245936.114).)
